The record followed here is ChEMBL document CHEMBL2177078, “New positron emission tomography (PET) radioligand for imaging σ-1 receptors in living subjects” (J Med Chem, 2012).

The Ki is a measure of affinity in units of concentration, obtained from inhibition or displacement. Low readings indicate a stronger hold on the target, high ones a looser hold on the target.

For series [1], the species on record is Mus musculus. Briefly: Biodistribution in mouse corpus callosum at 200 uCi after 60 mins by autoradiography. In kind it is ADME, organism-based. Particulars: in vivo, 1 h. An outline of the steps: (§1)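 Mice injected iv with 200-250 μCi tracer; brains taken 60 min later after saline perfusion, snap frozen and cut as 12 μm sagittal sections. Sections air-dried 10 min, exposed to 18F-sensitive phosphor screens 12 h at 4 °C, then imaged; anatomy confirmed by Nissl staining. Blocking arm given BD1047 (1 mg/kg) 10 min before tracer.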

In a further series the test system is Cerebellum. Briefly: Biodistribution in mouse cerebellum at 200 uCi after 60 mins by autoradiography. The series is classed as ADME, organism-based. Particulars: in vivo, 1 h. An outline of the steps:
as §1

In the next series the test system is Hippocampus. Description: Biodistribution in mouse hippocampus at 200 uCi after 60 mins by autoradiography. Particulars: in vivo, 1 h. The series is classed as ADME, organism-based. Put shortly:
as §1

Another series relates to Cortex. Briefly: Biodistribution in mouse cortex at 200 uCi after 60 mins by autoradiography. Particulars: in vivo, 1 h. The series is classed as ADME, organism-based. Put shortly:
as §1

For series [2], the species on record is Mus musculus. Briefly: Biodistribution in mouse brain facial nucleus at 200 uCi after 60 mins by autoradiography. In kind it is ADME, organism-based. Particulars: in vivo, 1 h. Put shortly:
as §1

In series [3] the test system is Brain. Description: Drug uptake in Balb C mouse brain at 630-690 uCi, iv after 60 mins by HPLC analysis. In kind it is ADME, organism-based. The following applies: in vivo, 1 h. An outline of the steps:
(§2)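 Balb C mice (n=2 per time point) received 630-690 μCi tracer iv; brain and liver collected at 30 and 60 min. Tissue homogenized in 500 μL ice-cold acetonitrile, centrifuged 9,400 g for 4 min. Supernatants run on reversed-phase radio-HPLC; percent intact parent = parent peak area/total peak area × 100, decay corrected to dosing. Extraction efficiency checked by gamma counting.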

Series [4] concerns Liver. Briefly: Drug uptake in Balb C mouse liver at 630-690 uCi, iv after 60 mins by HPLC analysis. The series is classed as ADME, organism-based. The following applies: in vivo, 1 h. Put shortly:
as §2

In series [5] the test system is Brain. Description: Drug uptake in Balb C mouse brain at 630-690 uCi, iv after 30 mins by HPLC analysis. The series is classed as ADME, organism-based. Particulars: in vivo, 0.5 h. Put shortly:
as §2

In series [6] the test system is Liver. Briefly: Drug uptake in Balb C mouse liver at 630-690 uCi, iv after 30 mins by HPLC analysis. In kind it is ADME, organism-based. Particulars: in vivo, 0.5 h. An outline of the steps: as §2
Series [7] deals with Brain. Briefly: Biodistribution in mouse brain at 200 uCi administered 10 mins post BD1047 treatment measured after 60 mins by autoradiography. In kind it is ADME, organism-based. Particulars: in vivo, 1 h. Put shortly: as §1
The species named for series [8] is Mus musculus. Briefly: Biodistribution in mouse midbrain at 200 uCi after 60 mins by autoradiography. The series is classed as ADME, organism-based. The following applies: in vivo, 1 h. An outline of the steps: as §1
The subject of series [9] is Brain. Description: Biodistribution in mouse brain assessed as reduction in compound uptake at 95-125 uCi, iv administered 10 mins post BD1047 treatment measured after 60 mins by PET imaging. Particulars: in vivo, 1 h. The series is classed as ADME, organism-based. An outline of the steps:
(§3)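 Normal Balb C mice (20-30 g) under isoflurane (3% induction, 1-3% maintenance). […] Dynamic list-mode microPET acquisition started just before injection and ran 60 min; images reconstructed by 2D OSEM, whole-brain time-activity curves.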

In series [10] the test system is Brain. Briefly: Biodistribution in mouse brain assessed as reduction in compound uptake at 95-125 uCi, iv administered 10 mins post FTC-146 treatment measured after 60 mins by PET imaging. The series is classed as ADME, organism-based. The following applies: in vivo, 1 h. An outline of the steps:
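Normal Balb C mice (20-30 g) under isoflurane (3% induction, 1-3% maintenance). […] Dynamic microPET list-mode acquisition for 60 min, OSEM reconstruction. Whole-brain uptake from time-activity curves, reduction read at 60 min.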

In series [11] the test system is CHO. Description: Cellular uptake in CHO cells after 30 to 120 mins by gamma counting. The series is classed as ADME, cell-based, Cricetulus griseus. The following applies: chinese hamster. An outline of the steps: (§4)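 CHO cells grown in Ham's F-12, seeded 2 × 10^5 per well, transfected 24 h later with 0.8 μg empty pcDNA (control) or 0.8 μg S1R (OPRS1) DNA; medium refreshed at 12 h. At 24 h post-transfection, exposed to [18F] tracer (2 μCi/well) for 30 and 120 min, triplicate wells. Washed twice with cold PBS, lysed in 1 N NaOH, gamma counted; normalized to Bradford protein.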

The subject of series [12] is Brain. Briefly: Biodistribution in mouse brain at 95-125 uCi, iv by PET imaging. The following applies: in vivo. The series is classed as ADME, organism-based. An outline of the steps:
as §3

The test system of series [13] is Brain. Briefly: Biodistribution in mouse brain assessed as reduction in compound uptake at 95-125 uCi, iv administered 10 mins post haloperidol treatment measured after 60 mins by PET imaging. In kind it is ADME, organism-based. Particulars: in vivo, 1 h. An outline of the steps:
as §3

Series [14] in a line: Displacement of [3H]di-o-tolylguanidine from Sigma2 receptor in rat liver homogenate. The series is classed as tissue-based. An outline of the steps: (§5)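 Competition binding of unlabeled ligand in rat brain or rat liver homogenates. S2R binding run in the presence of 300 nM 1 to mask S1R sites. Liver assays run on a 96-well platform.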
On the technique in general: Displacement assays read how much labelled ligand stays bound in the presence of the test substance.

A short description of series [15]: Displacement of [3H]di-o-tolylguanidine from Sigma2 receptor in rat brain homogenate. The series is classed as tissue-based. Put shortly: as §5
Series [16] deals with T1, Sigma non-opioid intracellular receptor 1 (Rattus norvegicus, UniProt Q9R0C9). Description: Displacement of [3H](+)-pentazocine from Sigma1 receptor in rat brain homogenate. The series is classed as tissue-based.
T1 sequence (Q9R0C9 whole entry): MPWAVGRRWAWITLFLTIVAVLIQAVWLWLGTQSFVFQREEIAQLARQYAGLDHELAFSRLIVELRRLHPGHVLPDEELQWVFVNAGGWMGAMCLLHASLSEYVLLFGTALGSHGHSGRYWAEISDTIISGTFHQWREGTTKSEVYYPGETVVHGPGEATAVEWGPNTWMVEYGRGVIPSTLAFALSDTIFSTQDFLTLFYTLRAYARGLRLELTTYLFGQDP
Series [17] in a line: Binding affinity to acetylcholine esterase at 100 nM.
A short description of series [18]: Binding affinity to sodium channel site 2 at 100 nM.
The nature of series [19]: Binding affinity to calcium channel L type at 100 nM.
The nature of series [20]: Binding affinity to alpha bungarotoxin insensitive neuronal nicotinic receptor at 100 nM.
Series [21] can be described thus: Binding affinity to peripheral muscarinic receptor at 100 nM.
Series [22] addresses T2, Muscarinic acetylcholine receptor M2 (Homo sapiens) (UniProt P08172).
T2 sequence (whole entry): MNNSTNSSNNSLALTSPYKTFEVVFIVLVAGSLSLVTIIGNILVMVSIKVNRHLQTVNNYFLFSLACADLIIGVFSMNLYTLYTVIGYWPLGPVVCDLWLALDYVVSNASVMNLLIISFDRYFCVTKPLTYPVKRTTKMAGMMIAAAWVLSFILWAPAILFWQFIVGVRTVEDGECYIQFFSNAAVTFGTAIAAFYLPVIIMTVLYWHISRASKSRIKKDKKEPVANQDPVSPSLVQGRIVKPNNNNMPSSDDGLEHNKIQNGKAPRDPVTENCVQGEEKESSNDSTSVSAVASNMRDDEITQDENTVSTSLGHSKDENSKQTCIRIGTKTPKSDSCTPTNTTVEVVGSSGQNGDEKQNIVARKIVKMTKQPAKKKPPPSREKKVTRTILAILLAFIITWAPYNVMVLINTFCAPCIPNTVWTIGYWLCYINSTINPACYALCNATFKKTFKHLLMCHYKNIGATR
Description: Binding affinity to muscarinic M2 receptor at 100 nM.

The target in series [23] is Histamine H2 receptor (Homo sapiens) (UniProt P25021). Briefly: Binding affinity to histamine H2 receptor at 100 nM.
Chain of Histamine H2 receptor (Homo sapiens) (P25021 whole entry): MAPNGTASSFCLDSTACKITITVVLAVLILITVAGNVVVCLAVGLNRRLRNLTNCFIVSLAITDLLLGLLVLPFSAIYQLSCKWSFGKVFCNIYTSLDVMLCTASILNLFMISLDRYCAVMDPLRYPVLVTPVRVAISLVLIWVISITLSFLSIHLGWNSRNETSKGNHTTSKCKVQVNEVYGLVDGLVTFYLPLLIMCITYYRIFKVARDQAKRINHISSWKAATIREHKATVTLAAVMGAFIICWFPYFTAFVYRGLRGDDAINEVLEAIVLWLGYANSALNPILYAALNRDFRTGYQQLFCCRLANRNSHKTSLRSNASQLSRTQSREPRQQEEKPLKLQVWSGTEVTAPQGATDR
Series [24] is described as follows: Binding affinity to alpha-2 adrenergic receptor at 100 nM.
The target in series [25] is Sigma non-opioid intracellular receptor 1 (Homo sapiens) (UniProt Q99720). Briefly: Binding affinity to Sigma1 receptor overexpressed in CHO cells after 30 to 120 mins by gamma counting. In kind it is cell-based. The following applies: tested as the 18F-labelled form. Put shortly: as §4
Chain of Sigma non-opioid intracellular receptor 1 (Homo sapiens) (Q99720 whole entry): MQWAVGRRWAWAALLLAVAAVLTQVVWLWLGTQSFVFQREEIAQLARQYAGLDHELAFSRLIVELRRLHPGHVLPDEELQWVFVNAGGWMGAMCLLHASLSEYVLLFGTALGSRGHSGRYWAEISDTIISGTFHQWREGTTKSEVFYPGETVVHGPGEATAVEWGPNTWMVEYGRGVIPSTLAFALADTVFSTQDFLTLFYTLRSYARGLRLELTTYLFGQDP
The target is the same in series [26]. Description: Binding affinity to Sigma1 receptor overexpressed in CHO cells after 120 mins by gamma counting relative to control. In kind it is cell-based. The following applies: tested as the 18F-labelled form. Put shortly:
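CHO cells grown in Ham's F-12, 2 × 10^5 per well, transfected 24 h later with 0.8 μg empty pcDNA (control) or S1R (OPRS1) cDNA; medium refreshed at 12 h. At 24 h post-transfection, 2 μCi [18F] tracer per well; triplicates; 30 and 120 min uptake, two cold PBS washes, 1 N NaOH lysis, γ counting, normalized to Bradford protein.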

In series [27] the target is T1, Sigma non-opioid intracellular receptor 1. Briefly: Displacement of [3H](+)-pentazocine from Sigma1 receptor in rat liver homogenate. In kind it is tissue-based.
Series [28] has as its target Sodium-dependent noradrenaline transporter (Homo sapiens) (UniProt P23975). Description: Binding affinity to norepinephrine transporter at 100 nM.
The test system of series [29] is CHO. Description: Cellular uptake in CHO cells after 30 to 120 mins by liquid scintillation counting. In kind it is ADME, cell-based, Cricetulus griseus. Particulars: chinese hamster. An outline of the steps:
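Uptake in CHO cells in Ham's F-12, empty-pcDNA or S1R-transfected (0.8 μg DNA, 2 × 10^5 cells/well). [18F]13 at 2 μCi per well or [3H]1, 30 and 120 min, triplicate. Cells washed with cold PBS and lysed in 1 N NaOH. Counted by gamma counter (18F) or liquid scintillation (3H), normalized to Bradford protein.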

Each structure is given as a SMILES string. The source made the active and inactive calls. The calls are words filed in the database; no cut-off is given here.

Chain of Sodium-dependent noradrenaline transporter (Homo sapiens) (P23975 whole entry): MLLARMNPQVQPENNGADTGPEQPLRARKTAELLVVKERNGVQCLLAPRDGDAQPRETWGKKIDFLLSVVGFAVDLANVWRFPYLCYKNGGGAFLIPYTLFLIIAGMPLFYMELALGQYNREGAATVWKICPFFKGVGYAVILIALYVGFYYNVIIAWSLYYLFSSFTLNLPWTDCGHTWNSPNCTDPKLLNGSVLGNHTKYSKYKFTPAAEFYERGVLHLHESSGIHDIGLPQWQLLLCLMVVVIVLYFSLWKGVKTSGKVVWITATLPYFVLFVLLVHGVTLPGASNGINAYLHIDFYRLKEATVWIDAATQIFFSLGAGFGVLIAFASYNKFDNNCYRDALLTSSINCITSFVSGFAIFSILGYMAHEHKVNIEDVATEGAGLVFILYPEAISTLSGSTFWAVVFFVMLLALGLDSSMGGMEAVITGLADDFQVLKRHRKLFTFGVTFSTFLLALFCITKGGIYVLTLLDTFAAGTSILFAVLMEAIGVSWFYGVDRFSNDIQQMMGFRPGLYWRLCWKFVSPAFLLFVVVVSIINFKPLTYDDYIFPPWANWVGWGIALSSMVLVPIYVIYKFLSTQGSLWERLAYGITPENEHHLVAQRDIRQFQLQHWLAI

With `O=c1sc2cc(CCC[18F])ccc2n1CCN1CCCCCC1`, the Drug uptake entry is on record as “Not Active” in the series filed under Mus musculus [1]; “Active” in the series on Cerebellum; “Active” with Hippocampus; “Active” in the series with Cortex; “Active” in the series listed under Mus musculus [2]; 100% in the series with Brain [3]. The Drug uptake in the series with Liver [4] is recorded as 27%; in the series with Brain [5], 100%; in the series with Liver [6], 34%; in the series with Brain [7] it was “Not Active”; in the series filed under Mus musculus [8], “Active”; in the series on Brain [9], 81%. Besides, the Drug uptake in the series with Brain [10] is 82%; in the series with CHO [11], “Active”; in the series with Brain [12] it was “Active”; with Brain [13] it was 80%.
As to `CCCc1ccc2c(c1)sc(=O)n2CCN1CCCCCC1`, the Ki in series [14] amounted to 247 nM; in series [15] it was 627 nM; in series [16], 1.7 nM.
Regarding `O=c1sc2cc(CCCF)ccc2n1CCN1CCCCCC1`, the Activity in series [17], in series [18], in [19], in series [20], in series [21] and in series [22] was below 50% each time. Further, the Activity in series [23], in [24] and in series [28] was below 50% throughout. The outcome in [25] was Active. In [26], this molecule yielded a fold change (FC) of 4. Moreover, the figures for the Ki in series [14] and in series [27] were 467 nM and 0.96 nM, respectively.
For the molecule `[3H]c1cc2c(c([3H])c1O)[C@@]1(C)CCN(CC=C(C)C)[C@@H](C2)[C@H]1C`, in the series with CHO [29], the Drug uptake result is on record as “Active”.
